One may read the Papp as the rate of passage across a membrane or cell layer, normalised by area and donor concentration. Read a low Papp as poor permeation. For orientation: IC50 means the concentration needed to halve the response being measured.

From ChEMBL document CHEMBL4477223, “Design, synthesis and biological evaluation of N-methyl-N-[(1,2,3-triazol-4-yl)alkyl]propargylamines as novel monoamine oxidase B inhibitors” (Bioorg Med Chem, 2016) come the findings set out here.

Series [1] is described as follows: Permeability of the compound at pH 7.4 after 18 hrs by PAMPA-BBB assay. Background: In PAMPA a lipid-coated filter parts donor from acceptor wells.
In series [2] the target is T1, Amine oxidase [flavin-containing] A (Homo sapiens, UniProt P21397).
T1 sequence (P21397 whole entry): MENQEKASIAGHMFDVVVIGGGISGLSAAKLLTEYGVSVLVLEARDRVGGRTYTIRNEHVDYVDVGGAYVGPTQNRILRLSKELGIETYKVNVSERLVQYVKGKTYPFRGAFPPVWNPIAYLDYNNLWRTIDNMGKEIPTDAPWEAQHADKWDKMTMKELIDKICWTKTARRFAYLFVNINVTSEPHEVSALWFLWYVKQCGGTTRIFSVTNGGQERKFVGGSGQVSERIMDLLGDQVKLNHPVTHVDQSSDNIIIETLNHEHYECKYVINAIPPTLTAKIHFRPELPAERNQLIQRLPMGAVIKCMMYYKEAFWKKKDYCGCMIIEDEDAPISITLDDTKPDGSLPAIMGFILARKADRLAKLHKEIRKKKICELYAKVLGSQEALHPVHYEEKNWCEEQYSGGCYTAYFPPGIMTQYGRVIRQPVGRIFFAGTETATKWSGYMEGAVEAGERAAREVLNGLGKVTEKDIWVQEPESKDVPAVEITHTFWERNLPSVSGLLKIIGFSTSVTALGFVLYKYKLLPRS
Kind of series: Inhibition of human recombinant MAO-A preincubated for 30 mins followed by p-tyramine hydrochloride addition measured after 30 mins by Amplex red fluorescence based spectrophotometry. In outline:
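hrMAO-A at 0.36 U/mL preincubated with serial inhibitor dilutions for 30 min at 37 °C. Reaction started by adding 1 mM tyramine, 0.04 U/mL HRP and Amplex UltraRed in 0.25 mM sodium phosphate pH 7.4 (final). Resorufin fluorescence read at 530/590 nm for at least 30 min. No-compound activity set as 100%. Interference checked without enzyme.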

Series [3] has as its target T2, Amine oxidase [flavin-containing] B (Homo sapiens, UniProt P27338).
T2 sequence (P27338 whole entry): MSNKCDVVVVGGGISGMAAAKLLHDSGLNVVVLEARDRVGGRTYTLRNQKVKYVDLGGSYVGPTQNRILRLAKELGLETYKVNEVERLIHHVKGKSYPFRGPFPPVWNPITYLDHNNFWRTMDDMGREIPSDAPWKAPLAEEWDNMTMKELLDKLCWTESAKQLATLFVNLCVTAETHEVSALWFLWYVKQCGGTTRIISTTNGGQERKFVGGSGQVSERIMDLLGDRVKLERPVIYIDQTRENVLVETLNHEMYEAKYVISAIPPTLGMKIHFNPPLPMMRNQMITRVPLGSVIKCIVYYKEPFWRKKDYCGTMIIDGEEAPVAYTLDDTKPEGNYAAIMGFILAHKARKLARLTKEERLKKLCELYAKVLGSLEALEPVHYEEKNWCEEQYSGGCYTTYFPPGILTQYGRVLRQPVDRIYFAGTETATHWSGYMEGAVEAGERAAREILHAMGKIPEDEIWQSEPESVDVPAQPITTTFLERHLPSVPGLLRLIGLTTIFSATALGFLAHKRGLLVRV
The series can be described thus: Inhibition of human recombinant MAO-B preincubated for 30 mins followed by p-tyramine hydrochloride addition measured after 30 mins by Amplex red fluorescence based spectrophotometry.

Series [4] is filed under the species Homo sapiens. Kind of series: Selectivity index, ratio of IC50 for human recombinant MAO-A to IC50 for human recombinant MAO-B.
In series [5] the target is T2, Amine oxidase [flavin-containing] B. Kind of series: Time-dependent inhibition of human recombinant MAO-B at 10 uM preincubated with enzyme followed by p-tyramine hydrochloride substrate addition by Amplex red fluorescence based spectrophotometry. The procedure, abridged:
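hrMAO-B was preincubated with inhibitor at 10 µM for 0–360 min. After each preincubation, activity was measured in the standard Amplex UltraRed/tyramine/HRP fluorometric assay at 530/590 nm. Results were expressed as % of control samples versus preincubation time.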

Series [6] shares this target. The series can be described thus: Irreversible inhibition of human recombinant MAO-B at 50 uM preincubated for 1 h followed by 100 fold enzyme dilution and p-tyramine hydrochloride substrate addition measured after 40 mins by Amplex red fluorescence based spectrophotometry.

In turn, `CN/C(=N/CCSCc1nc[nH]c1C)NC#N` [CIMETIDINE] gave a Papp at 18 h in series [1] of under 7 nm/s.
For the compound `C#CCN(C)CCc1nnn(C(C)c2ccccc2)c1C` (stereo not given), the 50% inhibitory concentration (IC50) amounted to 47 µM in series [2] and 134 µM in series [3]. The same compound showed a Papp at 18 h in series [1] of 200 nm/s. The Ratio IC50 in series [4] is 0.4.
As for `C#CCN(C)Cc1cccc(Cc2cn(C)nn2)c1`, the IC50 was 2.1 µM in series [2] and 65 µM in series [3]. The Papp at 18 h in series [1] was 156 nm/s. Besides, the Ratio IC50 in series [4] amounted to 0.03.
In series [1], `CNCCCN1c2ccccc2CCc2ccccc21` [DESIPRAMINE] came in with a Papp at 18 h of 120 to 178 nm/s.
On the same count and under the same terms, to `CCn1cc(C(=O)O)c(=O)c2cc(F)c(N3CCNCC3)cc21` [NORFLOXACIN] belongs 1 to 9 nm/s.
The same measure, in the same setting: as for `CCn1cc(C(=O)O)c(=O)c2cc(F)c(N3CCNC(C)C3)c(F)c21` (stereo not given) [LOMEFLOXACIN], the figure is under 7.8 nm/s.
Turning to `C#CCN(C)CCc1nnn(-c2ccccc2)c1CCCC`, the IC50 in series [2] is 17.3 µM; in series [3] it was 156 µM. Further, the Papp at 18 h in series [1] is 214 nm/s. In series [4], the Ratio IC50 is 0.1.
In the same order, the values of `C#CCN(C)Cc1nnn(C)c1CCCC` are under 300 µM, 94.7 µM, 299 nm/s and under 3.2.
Regarding `C#CCN(C)Cc1cn(CC)nn1`, the concentration for half-maximal inhibition (IC50) in series [2] was 135 µM; in series [3], 249 µM. Also, in series [4], the Ratio IC50 is 0.5.
On the same counts, the results for `C#CCN(C)CCc1nnn(CC)c1C` are 91.2 µM, 238 µM and 0.4.
Consider `C#CCN(C)Cc1cn(Cc2ccccc2)nn1`, for which the half-inhibitory concentration (IC50) in series [2] was over 500 µM; in series [3], 129 µM. Further, in series [1], the Papp at 18 h is 23 nm/s. In series [4], the Ratio IC50 is over 3.9.
On the same counts, the results for `C#CCN(C)CCc1cn(CCc2ccccc2)nn1` are 56.1 µM, 173 µM, 148 nm/s and 0.3.
`CC(=O)[C@H]1CC[C@H]2[C@@H]3CCC4=CC(=O)CC[C@]4(C)[C@H]3CC[C@]12C` [PROGESTERONE] had an apparent permeability (Papp) at 18 h in series [1] of 93 to 168 nm/s.
In the case of `CN(C)CCCN1c2ccccc2Sc2ccccc21` [PROMAZINE], in series [1], the Papp at 18 h lay within 88 to 138 nm/s.
`C#CCN(C)Cc1ccc(Cc2cn(C)nn2)cc1`: the IC50 in series [2] came out at 0.5 µM; in series [3], 0.6 µM. The Papp at 18 h in series [1] was determined as 148 nm/s. Moreover, the Ratio IC50 in series [4] amounted to 0.9.
As for `Clc1cccc(Cl)c1N=C1NCCN1` [CLONIDINE], in series [1], the Papp at 18 h fell in the range of 53 to 65 nm/s.
`C#CCN(C)Cc1nnn(CC)c1C`: the values for the IC50 in series [2] and in series [3] were 267 µM and 105 µM, respectively. For the same compound, in series [4], the Ratio IC50 came to 2.6.
`C#CCN(C)CCc1nnn(-c2ccccc2)c1CCC`: the IC50 is 26.1 µM in series [2] and 157 µM in series [3]. For the same compound, the Papp at 18 h in series [1] came out at 172 nm/s. For the same compound, the Ratio IC50 in series [4] is 0.2.
On the same counts, the results for `C#CCN(C)CCc1nnn(-c2ccccc2)c1CC` are 7.5 µM, 213 µM, 170 nm/s and 0.04.
Take `C#CCN(C)Cc1cn(CCc2ccccc2)nn1`: the IC50 in series [2] was over 500 µM; in series [3], 11.2 µM. Besides, the Papp at 18 h in series [1] came to 6 nm/s. For the same compound, the Ratio IC50 in series [4] is over 44.6.
`CN1C(C(=O)Nc2ccccn2)=C(O)c2ccccc2S1(=O)=O` [PIROXICAM] had a Papp at 18 h in series [1] of 19.3 to 25 nm/s.
On to `C#CCN(C)CCc1cn(Cc2ccccc2)nn1`, for which the IC50 in series [2] worked out at 97.1 µM; in series [3] it was 3.5 µM. For the same compound, the TDI result in series [5] is “Active”. In addition, the Papp at 18 h in series [1] amounted to 156 nm/s. Moreover, the Ratio IC50 in series [4] is 27.7. The “inhibition (INH)” value in series [6] is given as “Active”.
As for `C#CCN(C)CCc1ccc(Cc2cn(C)nn2)cc1`, the IC50 in series [2] was 27.4 µM; in series [3], 5.2 µM. In series [1], this compound yielded a Papp at 18 h of 45 nm/s. The Ratio IC50 in series [4] amounted to 5.3.
Regarding `C#CCN(C)CCc1cn(CC)nn1`, the IC50 in series [2] is 554 µM; in series [3] it was 374 µM. Also, in series [4], the Ratio IC50 was found to be 1.5.
